# Measured values gathered from unrelated publications.
# Each line is one published result; the experiments were not run side by side.
# Target: Serine/threonine-protein kinase BRSK1 (BRSK1, Homo sapiens, UniProt Q8TDC3)
# Sequence (Q8TDC3 1-778, as in one of the studies): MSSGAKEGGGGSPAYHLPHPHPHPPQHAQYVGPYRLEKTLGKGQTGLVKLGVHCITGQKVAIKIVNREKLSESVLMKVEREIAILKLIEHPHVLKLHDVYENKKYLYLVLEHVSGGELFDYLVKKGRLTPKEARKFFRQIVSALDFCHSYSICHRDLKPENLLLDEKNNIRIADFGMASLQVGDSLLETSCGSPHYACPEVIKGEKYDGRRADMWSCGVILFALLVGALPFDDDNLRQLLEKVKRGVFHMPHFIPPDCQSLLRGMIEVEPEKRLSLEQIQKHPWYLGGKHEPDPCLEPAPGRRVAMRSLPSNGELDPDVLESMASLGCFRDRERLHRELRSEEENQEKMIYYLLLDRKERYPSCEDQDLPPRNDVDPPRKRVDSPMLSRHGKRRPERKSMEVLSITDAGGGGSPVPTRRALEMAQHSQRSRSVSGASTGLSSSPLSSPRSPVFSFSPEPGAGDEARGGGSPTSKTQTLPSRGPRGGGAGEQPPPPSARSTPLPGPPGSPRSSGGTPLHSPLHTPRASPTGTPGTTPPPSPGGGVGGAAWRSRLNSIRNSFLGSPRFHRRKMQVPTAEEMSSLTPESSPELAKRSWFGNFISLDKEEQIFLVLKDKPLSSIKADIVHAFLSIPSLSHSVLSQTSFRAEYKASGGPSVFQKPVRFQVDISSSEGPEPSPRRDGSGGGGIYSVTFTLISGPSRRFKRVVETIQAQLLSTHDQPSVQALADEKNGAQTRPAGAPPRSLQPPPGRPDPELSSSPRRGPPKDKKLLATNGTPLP
SMILES,assay,conditions,measurement,value
CC(C)(O)c1cncc(-c2nc3ccc(F)cc3n2C2CC2)c1,"cell-free assay, competition with immobilised ligand",1 µM,remaining binding,100%
O=C(Nc1cnn(-c2csc(C(=O)NC3COC3)c2)c1)Nc1ccccc1Cl,"enzyme activity, inhibitor",5 µM,remaining activity,85.5%
CNC(=O)c1cc(Oc2ccc(NC(=O)Nc3ccc(Cl)c(C(F)(F)F)c3)cc2)ccn1,"enzyme activity, inhibitor",0.3 µM,inhibition,17%
O=C(Nc1cccnn1)N1CCC(=Cc2cccc(Oc3ccc(C(F)(F)F)cn3)c2)CC1,"cell-free assay, competition with immobilised ligand",1 µM,remaining binding,73%
Cc1sc(C(=O)NC2COC2)cc1-n1cc(NC(=O)Nc2c(F)cccc2Cl)cn1,"enzyme activity, inhibitor",10 µM,remaining activity,87.8%
FC(F)(F)Oc1cccc(-c2cnc3ccc(-c4ccncc4)nn23)c1,"enzyme activity, inhibitor, radiometric",1 µM,activity vs control,103%
CCCCN(CCCC)C(=O)CN1C[C@@H](c2cc(OC)c3c(c2)OCO3)[C@H](C(=O)O)[C@H]1CC(C)(C)CCC,"cell-free assay, competition with immobilised ligand",1 µM,remaining binding,88.9%
COc1cc2ncnc(Nc3ccc(F)c(Cl)c3)c2cc1OCCCN1CCOCC1,cell-free assay,0.5 µM,remaining signal,92.5%
COc1cc(Nc2cnc(C#N)c(O[C@H](C)CN(C)C)n2)ncc1-c1cnn(C)c1,"enzyme activity, inhibitor, radiometric",10 µM,remaining activity,53%
O=C1Nc2ccc(Cl)cc2C1=Cc1cc(Cl)c(O)c(Cl)c1,cell-free assay,0.5 µM,remaining signal,81.3%
CCc1ccccc1C(=O)Nc1n[nH]c2c(C)c(F)c(C3C(C#N)=C(C)N(C)C(C)=C3C#N)cc12,"cell-free assay, competition with immobilised ligand",1 µM,remaining binding,55%
Cc1cnc(NC2CCOCC2)nc1-n1cnc(C(=O)NC(CN)c2cc(F)cc(Cl)c2)c1 (stereo not drawn),"enzyme activity, inhibitor, radiometric",1 µM,remaining activity,77%
CC(C)(C)c1nc(-c2cccc(NS(=O)(=O)c3c(F)cccc3F)c2F)c(-c2ccnc(N)n2)s1,"enzyme activity, inhibitor, radiometric",1 µM,remaining activity,105%
Nc1ncnc2occ(-c3ccc(NC(=O)Nc4cc(C(F)(F)F)ccc4F)cc3)c12,"cell-free assay, inhibitor",20 µM,remaining signal,8.4%
Cc1ccc(Nc2nccc(N(C)c3ccc4c(C)n(C)nc4c3)n2)cc1S(N)(=O)=O,"enzyme activity, inhibitor",10 µM,inhibition,36%
O=C1NC(=O)c2cc(Nc3ccc(F)cc3)c(Nc3ccc(F)cc3)cc21,cell-free assay,0.5 µM,remaining signal,94.3%
CN1CC(Oc2cnc(C#N)cc2-c2ccn3nc(NC(=O)C4CC4)cc3c2)C1,"enzyme activity, inhibitor",1 µM,inhibition,6%
CCC(=N\O)/C(C)=C/c1ccc(F)cc1,"cell-free assay, competition with immobilised ligand",1 µM,remaining binding,100%
COc1cc2ncnc(Nc3ccc(Oc4ccccc4)cc3C)c2cc1OC,"enzyme activity, inhibitor",1 µM,inhibition,1%
COc1cc(/C=C/C(=O)CC(=O)/C=C/c2ccc(O)c(OC)c2)ccc1O,"enzyme activity, inhibitor",1 µM,activity vs control,92%
CNC(=O)c1ccc(Nc2ncc(C(F)(F)F)c(NCc3nccnc3N(C)S(C)(=O)=O)n2)cc1,"cell-free assay, competition with immobilised ligand",0.1 µM,remaining binding,100%
CC/C(=N\NC(=O)NCc1cccc(O)c1)c1ccc(O)c(C)c1O,"enzyme activity, inhibitor",0.1 µM,inhibition,1.7%
C[C@H](c1ccc(F)cc1)N(Cc1cccc(C(=O)O)c1)C(=O)c1cnc2ccccc2c1,"cell-free assay, competition with immobilised ligand",1 µM,remaining binding,100%
N[C@@H]1CCN(c2nccc(-c3cnn4ncccc34)n2)C1,binding,1 µM,remaining binding,100%
CCN(CC)CCNC(=O)c1c(C)[nH]c(/C=C2\C(=O)Nc3ccc(F)cc32)c1C,"enzyme activity, inhibitor",0.3 µM,inhibition,27%
Oc1cccc(-c2nc(N3CCOCC3)c3oc4ncccc4c3n2)c1,"enzyme activity, inhibitor",10 µM,remaining activity,109%
CC1=C(C#N)C(c2ccc3c(c2)c(NC(=O)c2ccccc2C)nn3C)C(C#N)=C(C)N1,"cell-free assay, competition with immobilised ligand",1 µM,remaining binding,100%
